Calls of active or inactive are those of the source. The calls are words filed in the database; no cut-off is given here.
Tests used:
[1] = tested on: ASPC1; assay: Synergistic cytotoxicity against human Aspc-1 cells assessed as reduction in cell viability at ED50 in presence of doxorubicin by MTS assay; format: functional
Method in brief: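 AsPC-1 cells treated with compound combinations and viability read by MTS. Combination index at ED50, ED75 and ED90 calculated by the Chou−Talalay method. CI = 1 additive, <1 synergism, >1 antagonism. Representative of three independent experiments.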

[2] = Inhibition of recombinant human His-tagged KGA K507A mutant expressed in Escherichia coli BL21(DE3)pLysS using glutamine substrate preincubated for 10 mins followed by substrate addition measured after 60 mins
[3] = Terminal half life in Sprague-Dawley rat at 10 mg/kg, po by HPLC-MS analysis; format: ADME, organism-based; details: in vivo, read-out: beta t1/2 (converted)
Method in brief: (§1)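 Male rats (330−380 g, 9−10 weeks old), jugular-vein cannulated 1 day before dosing, n = 3. Dosed iv in DMA/PEG400 (20%/80%, v/v) or po in 1% CMC/0.5% Tween-80. Blood (100 μL) drawn at 0, 2 min, 5 min (iv only), 15 and 30 min, and 1, 2, 4, 6, 8 and 24 h. Plasma measured by LC-MS/MS; parameters from noncompartmental analysis.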

[4] = Volume of distribution at steady state in Sprague-Dawley rat at 2 mg/kg, iv by HPLC-MS analysis; format: ADME, organism-based; details: in vivo, read-out: Vdss
Method in brief: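 Male rats (330−380 g, 9−10 weeks old), quarantined 1 week, jugular-vein cannula implanted 1 day before dosing; n = 3. Single iv dose in DMA/PEG400 (20%/80%, v/v). Blood (100 μL) was drawn via cannula at 0, 2, 5, 15, 30 min and 1, 2, 4, 6, 8, 24 h and kept on ice. Plasma was analysed by HPLC−MS/MS. Vss came from noncompartmental analysis.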

[5] = Cmax in Sprague-Dawley rat at 10 mg/kg, po by HPLC-MS analysis; format: ADME, organism-based; design: dose 10 mg/kg, route oral; details: in vivo; method in brief: as §1
[6] = Inhibition of recombinant human His-tagged KGA R387L mutant expressed in Escherichia coli BL21(DE3)pLysS using glutamine substrate preincubated for 10 mins followed by substrate addition measured after 60 mins
[7] = Oral bioavailability in Sprague-Dawley rat at 10 mg/kg by HPLC-MS analysis; format: ADME, organism-based; details: in vivo; method in brief: as §1
[8] = Inhibition of recombinant human His-tagged KGA R387A mutant expressed in Escherichia coli BL21(DE3)pLysS using glutamine substrate preincubated for 10 mins followed by substrate addition measured after 60 mins
[9] = target: T1, Glutaminase liver isoform, mitochondrial (Homo sapiens) (UniProt Q9UI32); assay: Inhibition of human GLS2 in GLS1 deficient human Aspc-1 cells assessed as decrease in cellular glutamate production at 3.13 to 100 uM after 4 hrs by amplex red glutamic acid assay
T1 sequence (whole entry): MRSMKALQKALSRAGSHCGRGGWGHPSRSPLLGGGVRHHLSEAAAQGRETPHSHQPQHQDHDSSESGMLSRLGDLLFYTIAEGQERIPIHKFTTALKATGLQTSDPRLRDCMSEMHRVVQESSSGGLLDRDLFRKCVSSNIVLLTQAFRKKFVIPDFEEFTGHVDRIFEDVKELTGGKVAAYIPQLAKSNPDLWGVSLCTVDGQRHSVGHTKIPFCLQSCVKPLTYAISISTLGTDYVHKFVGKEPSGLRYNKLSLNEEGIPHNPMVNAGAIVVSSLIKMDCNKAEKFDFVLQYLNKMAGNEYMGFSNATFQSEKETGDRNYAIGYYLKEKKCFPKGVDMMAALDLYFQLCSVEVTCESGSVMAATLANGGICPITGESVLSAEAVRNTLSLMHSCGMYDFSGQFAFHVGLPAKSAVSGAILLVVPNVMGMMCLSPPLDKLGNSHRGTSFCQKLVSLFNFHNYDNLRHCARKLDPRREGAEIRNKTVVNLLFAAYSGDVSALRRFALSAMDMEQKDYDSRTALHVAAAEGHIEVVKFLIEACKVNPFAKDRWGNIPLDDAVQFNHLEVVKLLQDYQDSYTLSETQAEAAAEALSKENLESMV
Method in brief: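 GLS-knockout AsPC-1 cells made with GLS-KO ZFN mRNA, single-cell cloned, and grown in glutamine-free RPMI 1640 with 10% FBS. Cells seeded at 30 000/well and grown 24 h at 37 °C. Treated 4 h with 1% DMSO vehicle or 3.13−100 μM inhibitor, washed with PBS, and lysed in NP-40 buffer (4 °C, 20 min). Lysate glutamate measured by Amplex Red. Three independent experiments in duplicate.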

[10] = tested on: ASPC1; assay: Anticlonogenic activity against human Aspc-1 cells at 10 uM after 21 days by crystal violet staining based assay relative to control; format: functional; details: ASPC1, 504 h
Method in brief: (§2)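 Anchorage-dependent colony formation: AsPC-1 cells seeded at 1000 cells/well in six-well plates and treated with compound. Colony formation is expressed as percent of vehicle treatment. Mean ± SD from at least three independent experiments, each in duplicate.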

[11] = tested on: MDA-MB-231; assay: Growth inhibition of human MDA-MB-231 cells after 72 hrs by MTS assay; format: functional, cell-based; details: MDA-MB-231, 72 h
Method in brief: (§3)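 Growth inhibition by MTS viability read-out. Cells seeded in 96-well plates at 4000/well (AsPC-1) or 8500/well (MDA-MB-231). Mean ± SD from at least three independent experiments, each in duplicate.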

[12] = AUC (0 to infinity) in Sprague-Dawley rat at 2 mg/kg, iv by HPLC-MS analysis; format: ADME, organism-based; design: dose 2 mg/kg, route intravenous, time infinity; details: in vivo; method in brief: as §1
[13] = tested on: ASPC1; assay: Growth inhibition of human Aspc-1 cells after 72 hrs by MTS assay; format: functional, cell-based; details: ASPC1, 72 h; method in brief: as §3
[14] = AUC (0 to infinity) in Sprague-Dawley rat at 10 mg/kg, po by HPLC-MS analysis; format: ADME, organism-based; design: dose 10 mg/kg, time infinity, route oral; details: in vivo
Method in brief: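 Male rats (330−380 g, 9−10 weeks old), jugular-vein cannulated 1 day before dosing, n = 3. Oral dose given in 1% CMC/0.5% Tween-80. Blood (100 μL) taken via cannula at 0, 15 and 30 min and 1, 2, 4, 6, 8 and 24 h, kept on ice. Plasma analysed by HPLC−tandem MS. Parameters from noncompartmental analysis.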

[15] = tested on: ASPC1; assay: Anticlonogenic activity against human Aspc-1 cells at 2 uM after 21 days by crystal violet staining based assay relative to control; format: functional; details: ASPC1, 504 h; method in brief: as §2
[16] = Tmax in Sprague-Dawley rat at 10 mg/kg, po by HPLC-MS analysis; format: ADME, organism-based; details: in vivo; method in brief: as §1
[17] = Inhibition of recombinant human His-tagged KGA S384A mutant expressed in Escherichia coli BL21(DE3)pLysS using glutamine substrate preincubated for 10 mins followed by substrate addition measured after 60 mins
[18] = Terminal half life in Sprague-Dawley rat at 2 mg/kg, iv by HPLC-MS analysis; format: ADME, organism-based; details: in vivo, read-out: beta t1/2 (converted); method in brief: as §1
[19] = tested on: ASPC1; assay: Antitumor activity against human Aspc-1 cells xenografted in Balb/cAnN.Cg-Foxn1nu/CrlNarl mouse assessed as tumor growth inhibition at 25 mg/kg, ip once daily administered for 5 days followed by 2 days without dosing for 43 days relative to control; format: functional; details: read-out: TGI
Method in brief: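 Male nude mice (7−8 weeks, 18−22 g) received 4.5 × 10^6 AsPC-1 cells sc in the right flank, in HBSS mixed 1:1 with Matrigel. Mice were randomized once mean tumor reached ~100 mm3 (day 1). Dosing was ip once daily, 5 days on/2 days off, with 2% DMSO/PBS as vehicle. Tumors were measured twice weekly, V = ab²/2. %TGI = [1 − ((Tt − T0)/(Ct − C0))] × 100 from median volumes; Student's t test.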

[20] = compound: Cc1cc(/C=C2\SC(=O)NC2=O)c(C)n1-c1ccc(-c2ccc(/C=C3\SC(=O)NC3=O)cc2)cc1; assay: (§4) Mixed-type inhibition of recombinant human KGA (L123 to L669 residues) expressed in Escherichia coli BL21(DE3)pLysS assessed as Km for substrate at 0.1 uM using glutamine substrate preincubated for 10 mins followed by substrate addition measured after 60 mins by Linerweaver-Burk plot analysis (reference value: 25.5 +/- 0.6 mM)
Method in brief: (§5)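 Kinetic analysis on human KGA: glutamine saturation profiles recorded at 0−0.4 μM inhibitor. Km and Vmax derived at each inhibitor concentration to assign the inhibition mode.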

[21] = compound: Cc1cc(/C=C2\SC(=O)NC2=O)c(C)n1-c1ccc(-c2ccc(/C=C3\SC(=O)NC3=O)cc2)cc1; assay: as §4, with “Vmax” for “Km”, “0.05” for “0.1”, “26.2” for “25.5”, “0.2 nmol/min/ug)” for “0.6 mM)”; method in brief: as §5
[22] = compound: Cc1cc(/C=C2\SC(=O)NC2=O)c(C)n1-c1ccc(-c2ccc(/C=C3\SC(=O)NC3=O)cc2)cc1; assay: as §4, with “Vmax” for “Km”, “0.2” for “0.1”, “26.2” for “25.5”, “0.2 nmol/min/ug)” for “0.6 mM)”; method in brief: as §5
[23] = compound: Cc1cc(/C=C2\SC(=O)NC2=O)c(C)n1-c1ccc(-c2ccc(/C=C3\SC(=O)NC3=O)cc2)cc1; assay: as §4, with “Vmax” for “Km”, “0.4” for “0.1”, “26.2” for “25.5”, “0.2 nmol/min/ug)” for “0.6 mM)”; method in brief: as §5
[24] = compound: Cc1cc(/C=C2\SC(=O)NC2=O)c(C)n1-c1ccc(-c2ccc(/C=C3\SC(=O)NC3=O)cc2)cc1; assay: as §4, with “0.05” for “0.1”; method in brief: as §5
[25] = compound: Cc1cc(/C=C2\SC(=O)NC2=O)c(C)n1-c1ccc(-c2ccc(/C=C3\SC(=O)NC3=O)cc2)cc1; assay: as §4, with “Vmax” for “Km”, “26.2” for “25.5”, “0.2 nmol/min/ug)” for “0.6 mM)”; method in brief: as §5

Molecule: O=C(Cc1ccccc1)Nc1nnc(CCSCCc2nnc(NC(=O)Cc3ccccc3)s2)s1
- CI [1]: 0.45 - 0.68
- IC50 [2]: 0.066 µM
- half-life [3]: 2 h
- Vd [4]: 8.8 L/kg
- Cmax [5]: 0.04 µg/mL
- IC50 [6]: 0.345 µM
- bioavailability [7]: 2%
- IC50 [8]: 0.063 µM
- inhibition [9]: inactive
- inhibition at 10 µM [10]: 98%
- IC50 [11]: 6.8 µM
- AUC(0-inf) [12]: 0.636 µg·h/mL
- IC50 [13]: 10.2 µM
- AUC(0-inf) [14]: 0.073 µg·h/mL
- inhibition at 2 µM [15]: 41%
- Tmax [16]: 0.7 h
- IC50 [17]: 0.065 µM
- half-life [18]: 5.3 h
- inhibition in vivo at 25 mg/kg [19]: 55%

B1: Glutaminase kidney isoform, mitochondrial (Homo sapiens), O94925 (protein)
chain: MMRLRGSGMLRDLLLRSPAGVSATLRRAQPLVTLCRRPRGGGRPAAGPAAAARLHPWWGGGGWPAEPLARGLSSSPSEILQELGKGSTHPQPGVSPPAAPAAPGPKDGPGETDAFGNSEGKELVASGENKIKQGLLPSLEDLLFYTIAEGQEKIPVHKFITALKSTGLRTSDPRLKECMDMLRLTLQTTSDGVMLDKDLFKKCVQSNIVLLTQAFRRKFVIPDFMSFTSHIDELYESAKKQSGGKVADYIPQLAKFSPDLWGVSVCTVDGQRHSTGDTKVPFCLQSCVKPLKYAIAVNDLGTEYVHRYVGKEPSGLRFNKLFLNEDDKPHNPMVNAGAIVVTSLIKQGVNNAEKFDYVMQFLNKMAGNEYVGFSNATFQSERESGDRNFAIGYYLKEKKCFPEGTDMVGILDFYFQLCSIEVTCESASVMAATLANGGFCPITGERVLSPEAVRNTLSLMHSCGMYDFSGQFAFHVGLPAKSGVAGGILLVVPNVMGMMCWSPPLDKMGNSVKGIHFCHDLVSLCNFHNYDNLRHFAKKLDPRREGGDQRVKSVINLLFAAYTGDVSALRRFALSAMDMEQRDYDSRTALHVAAAEGHVEVVKFLLEACKVNPFPKDRWNNTPMDEALHFGHHDVFKILQEYQVQYTPQGDSDNGKENQTVHKNLDGLL
- Km [20]: 69.7 mM
- Vmax [21]: 26.3 nmol/min/µg
- Vmax [22]: 22.9 nmol/min/µg
- Vmax [23]: 15 nmol/min/µg
- Km [24]: 50.9 mM
- Vmax [25]: 26.2 nmol/min/µg

From ChEMBL document CHEMBL4011632, “Design, Synthesis, and Evaluation of Thiazolidine-2,4-dione Derivatives as a Novel Class of Glutaminase Inhibitors” (J Med Chem, 2017)
